Source: article PMC7606109 (Acta Pharmaceutica Sinica. B, 2020)

Test: MTT cell toxicity assay
Format: cell-based
Conditions: human, HeLa cells
Procedure, shortened: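 HeLa cells grown in DMEM with 10% heat-inactivated FBS and 1% penicillin/streptomycin, 5% CO2, 37 °C. Exponentially growing cells were seeded at 2–6 × 10^3 per well and left 24 h, then exposed to graded test compound concentrations for 48 h. MTT (5 mg/mL stock) was added for 2–4 h at 37 °C. Formazan was dissolved in DMSO and read at 492 nm. Mean ± SD, n = 3.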

For `NS(=O)(=O)NCCNc1nonc1C(=NO)Nc1ccc(F)c(Br)c1` [Epa, Epacadostat], which IC50 at 48 h is on record?
Its IC50 at 48 h is greater than 40 µM.
